Data set [1] is described as follows: Neurotoxicity in ip dosed NMRI mouse assessed as minimal motor impairment after 30 mins. The class given is toxicity, organism-based. The conditions noted are these: in vivo. In a few lines:
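Adult male NMRI mice dosed ip at UCB Pharma. Neurological toxicity was scored on the rotorod test 30 min after dosing.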

Data set [2] can be described thus: Neurotoxicity in ip dosed CF1 mouse assessed as minimal motor impairment after 30 mins. The class given is toxicity, organism-based. The note with it: in vivo.
The species named for data set [3] is Mus musculus. As to the kind of experiment: Protective index, ratio of TD50 for NMRI mouse to ED50 for NMRI mouse formalin-induced neuropathic pain model. Format: functional.
In data set [4] the test system is Mus musculus. In words: Anticonvulsant activity in NMRI mouse assessed as protection against subcutaneous pentylenetetrazol-induced seizure at 30 to 300 mg/kg, ip after 0.5 to 4 hrs. The class given is functional, organism-based.
Data set [5] relates to Mus musculus. As to the kind of experiment: Anticonvulsant activity in ip dosed CF1 mouse assessed as protection against maximal electroshock-induced seizure after 30 mins. The class given is functional. The note with it: 0.5 h. In a few lines:
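Adult male albino CF-1 (Carworth Farms No. 1) mice dosed ip under the NINDS ASP; maximal electroshock seizure test. For compounds with sufficient activity, a dose-response curve was run at the time of peak effect (hours).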

Data set [6] relates to Rattus norvegicus. As to the kind of experiment: Anticonvulsant activity in po dosed Sprague-Dawley rat assessed as protection against maximal electroshock-induced seizure after 30 mins. Format: functional. The note with it: 0.5 h. (Protection in the maximal electroshock model is a classic sign of anticonvulsant action.)
Data set [7] is described as follows: Neurotoxicity in po dosed Sprague-Dawley rat assessed as minimal motor impairment after 30 mins by rotorod test. The class given is toxicity, organism-based. The note with it: in vivo. On the technique in general: In the rotarod test animals must keep their balance on a rotating rod.
The species named for data set [8] is Rattus norvegicus. In words: Protective index, ratio of TD50 for Sprague-Dawley rat to ED50 for Sprague-Dawley rat by maximal electroshock seizure test. The class given is functional. Summed up:
(§1)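 Protective index computed as rotorod (mice) or behavioral (rats) TD50 divided by MES ED50, both in mg/kg in the same species and route.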

In data set [9] the test system is Mus musculus. In words: Antinociceptive activity in ip dosed NMRI mouse assessed as inhibition of formalin-induced neuropathic pain after 30 mins. The class given is functional. The conditions noted are these: 0.5 h. In a few lines: (§2)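 NMRI mice dosed ip at UCB Pharma, then tested in the formalin model of neuropathic pain. ED50 in mg/kg read 30 min after administration. Single-dose runs report the percentage protected.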

The subject of data set [10] is Mus musculus. As to the kind of experiment: Anticonvulsant activity in ip dosed NMRI mouse assessed as protection against maximal electroshock-induced seizure after 30 mins. Format: functional. The note with it: 0.5 h; for minimal effective dose: read-out: MED. In a few lines: (§3)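 Adult male NMRI mice dosed ip (UCB Pharma). MES test run per the Klitgaard procedure. […] Single-dose runs report the percentage of animals protected.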

The test system of data set [11] is Mus musculus. As to the kind of experiment: Anticonvulsant activity in ip dosed NMRI mouse assessed as protection against 6 Hz psychomotor seizure after 30 mins. The class given is functional. The conditions noted are these: 0.5 h; for minimal effective dose: read-out: MED. In a few lines: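 Adult male NMRI mice dosed ip (UCB Pharma). 6 Hz psychomotor seizure model at 44 mA, per Kaminski and co-workers.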

Data set [12] deals with Mus musculus. In words: Antinociceptive activity in NMRI mouse assessed as inhibition of formalin-induced neuropathic pain at 75 mg/kg, ip after 30 mins. The class given is functional. On the set-up: scale not given: the % may be the effect or the level left. The note with it: route intraperitoneal. In a few lines:
as §2

The species named for data set [13] is Mus musculus. As to the kind of experiment: Protective index, ratio of TD50 for CF1 mouse to ED50 for CF1 mouse by maximal electroshock seizure test. Format: functional. Summed up:
as §1

The subject of data set [14] is Mus musculus. As to the kind of experiment: Antinociceptive activity in NMRI mouse assessed as inhibition of formalin-induced neuropathic pain at 74 mg/kg, ip after 30 mins. The class given is functional. Also on record: scale not given: the % may be the effect or the level left. The note with it: route intraperitoneal. In a few lines:
as §2

The test system of data set [15] is Mus musculus. In words: Antinociceptive activity in NMRI mouse assessed as inhibition of formalin-induced neuropathic pain at 83 mg/kg, ip after 30 mins. Format: functional. Also on record: scale not given: the % may be the effect or the level left. The note with it: route intraperitoneal. Summed up:
as §2

The subject of data set [16] is Mus musculus. As to the kind of experiment: Antinociceptive activity in NMRI mouse assessed as inhibition of formalin-induced neuropathic pain at 71 mg/kg, ip after 30 mins. The class given is functional. The conditions noted are these: route intraperitoneal. Also on record: scale not given: the % may be the effect or the level left. In a few lines: as §2
The subject of data set [17] is Mus musculus. In words: Anticonvulsant activity in NMRI mouse assessed as protection against maximal electroshock-induced seizure at 46 mg/kg, ip after 30 mins. Format: functional. The conditions noted are these: route intraperitoneal. Summed up: as §3
For data set [18], the system named is Mus musculus. In words: Anticonvulsant activity in ip dosed CF1 mouse assessed as protection against 6 Hz psychomotor seizure after 30 mins. The note with it: 0.5 h. Format: functional. Summed up:
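Adult male albino CF-1 mice dosed ip (NINDS ASP). 6 Hz psychomotor seizure test at 32 mA, per Stables and Kupferberg.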

The results in this text go back to ChEMBL document CHEMBL2146408, “Primary amino acid derivatives: compounds with anticonvulsant and neuropathic pain protection activities” (J Med Chem, 2011).

By TD50 is commonly meant the dose at which the toxic effect under study appears in half of the subjects. What is called ED50 is the midpoint of the dose-response relation.

Calls of active or inactive are those of the source. No cut-off for these calls is given here. Where only a bound is given, the exact number is not on record here.

In the case of `COC[C@H](NC(C)=O)C(=O)NCc1ccccc1`, the TD50 at 0.5 h in [1] was more than 300 mg/kg.
In the case of `COC[C@@H](N)C(=O)NCc1ccccc1`, the TD50 at 0.5 h in [2] was more than 120 mg/kg; in [1] it was less than 30 mg/kg. In addition, in the data set listed under Mus musculus [3], the “Ratio TD50/ED50” value is more than 1.8. In the data set on Mus musculus [4], the outcome was inactive.
Consider `CC(C)[C@H](N)C(=O)NCc1ccccc1`, for which the TD50 at 0.5 h in [1] is more than 300 mg/kg. Moreover, in the data set with Mus musculus [4], the result was inactive.
In the case of `CC(N)C(=O)NCc1ccccc1` (racemic), the ED50 was more than 100 mg/kg in the data set with Mus musculus [5] and 14 mg/kg with Rattus norvegicus [6]. Further, the values for the TD50 at 0.5 h in data set [1] and in data set [7] were more than 300 mg/kg and more than 500 mg/kg, respectively. Also, the outcome in the data set with Mus musculus [4] was inactive. Further, the “Ratio TD50/ED50” value in the data set filed under Rattus norvegicus [8] is more than 36.
In the case of `C=CCOCC(N)C(=O)NCc1ccccc1` (racemic), the ED50 in the data set with Mus musculus [9] was found to be 75 mg/kg; with Mus musculus [10] it was 45 mg/kg. For the same compound, the minimal effective dose in the data set on Mus musculus [11] was 130 mg/kg. For the same compound, in the data set on Mus musculus [12], the Activity stood at 12%.
Regarding `COCC(N)C(=O)NCc1ccccc1` (racemic), in the data set on Mus musculus [5], the ED50 was 84 mg/kg. Further, in data set [1], the TD50 at 0.5 h stood at 290 mg/kg.
Consider `CCCC(CCC)C(=O)O` [VALPROIC ACID], for which the ED50 in the data set with Mus musculus [5] is 270 mg/kg.
In the case of `CCC[C@H](N)C(=O)NCc1ccccc1`, the ED50 in the data set with Mus musculus [9] is 100 mg/kg; in the data set with Mus musculus [10] it was more than 37 mg/kg; in the data set with Mus musculus [11], more than 210 mg/kg.
Consider `CC(=O)N[C@H](C)C(=O)NCc1ccccc1`, for which, in data set [1], the TD50 at 0.5 h turned out to be 210 mg/kg.
As for `CC(C)[C@@H](N)C(=O)NCc1ccccc1`, the minimal effective dose in the data set with Mus musculus [10] came out at 16 mg/kg. Besides, the “Ratio TD50/ED50” value in the data set listed under Mus musculus [13] turned out to be 4.7; in the data set filed under Mus musculus [3], 2.4. The result in the data set with Mus musculus [4] was inactive. For the same compound, in [7], the TD50 at 0.5 h was more than 500 mg/kg.
Regarding `N[C@H](CO)C(=O)NCc1ccccc1`, the ED50 with Mus musculus [9], in the data set with Mus musculus [10] and in the data set with Mus musculus [11] was more than 62 mg/kg each time. The TD50 at 0.5 h in [2] was more than 110 mg/kg.
In the case of `CC(=O)N[C@@H](C)C(=O)NCc1ccccc1`, the TD50 at 0.5 h in data set [1] stood at 840 mg/kg.
Consider `C#CCOCC(N)C(=O)NCc1ccccc1` (racemic), for which the ED50 stood at 74 mg/kg with Mus musculus [9] and 46 mg/kg in the data set with Mus musculus [10]. Besides, the minimal effective dose in the data set with Mus musculus [11] is 130 mg/kg. Further, in the data set on Mus musculus [14], the Activity turned out to be 27%. Further, the TD50 at 0.5 h in [2] was 47 mg/kg.
Consider `O=C1NC(=O)C(c2ccccc2)(c2ccccc2)N1` [PHENYTOIN], for which the TD50 at 0.5 h in data set [7] is more than 3000 mg/kg.
`CN(C)CC(N)C(=O)NCc1ccccc1` (racemic): the ED50 in the data set with Mus musculus [9] is 83 mg/kg; in the data set with Mus musculus [10], 94 mg/kg; with Mus musculus [11] it was more than 110 mg/kg. Further, in the data set with Mus musculus [15], the Activity came out at 14%.
Regarding `COC[C@@H](NC(C)=O)C(=O)NCc1ccccc1` [LACOSAMIDE], in the data set on Mus musculus [4], the result was inactive. Further, the TD50 at 0.5 h in data set [7] is more than 500 mg/kg.
For `CC(=O)N[C@H](CO)C(=O)NCc1ccccc1`, the TD50 at 0.5 h in data set [1] is more than 500 mg/kg.
Consider `CCOCC(N)C(=O)NCc1ccccc1` (racemic), for which the ED50 in the data set on Mus musculus [9] turned out to be 71 mg/kg; with Mus musculus [10], 73 mg/kg; in the data set with Mus musculus [11], 120 mg/kg. For the same compound, the Activity in the data set on Mus musculus [16] was 19%. Also, the outcome with Mus musculus [4] was inactive.
Regarding `CC(=O)N[C@@H](C(=O)NCc1ccccc1)C(C)(C)C`, the ED50 in the data set with Mus musculus [5] is more than 300 mg/kg. Moreover, in data set [1], the TD50 at 0.5 h was more than 300 mg/kg.
For the compound `CC(C)(C)[C@H](N)C(=O)NCc1ccccc1`, the figures for the TD50 at 0.5 h in data set [1] and in data set [7] were 100 mg/kg and more than 30 mg/kg, respectively. Also, the result in the data set on Mus musculus [4] was inactive. In addition, the ED50 in the data set with Rattus norvegicus [6] is more than 30 mg/kg.
As for `CSCC[C@@H](N)C(=O)NCc1ccccc1`, the ED50 is more than 76 mg/kg in the data set on Mus musculus [9] and 75 mg/kg with Mus musculus [10]. The minimal effective dose in the data set on Mus musculus [11] came to 130 mg/kg.
With `C=CCOCC(NC(C)=O)C(=O)NCc1ccccc1` (racemic), in the data set on Mus musculus [5], the ED50 is less than 30 mg/kg. For the same compound, in [1], the TD50 at 0.5 h is less than 30 mg/kg.
For the compound `CC(=O)NC(CO)C(=O)NCc1ccccc1` (racemic), the ED50 with Mus musculus [5] is less than 100 mg/kg. In addition, the TD50 at 0.5 h in data set [1] was less than 300 mg/kg.
For the compound `CCC(C)C(N)C(=O)NCc1ccccc1` (racemic), the ED50 in the data set with Mus musculus [9] is more than 22 mg/kg; with Mus musculus [11], more than 120 mg/kg. Moreover, the minimal effective dose in the data set with Mus musculus [10] turned out to be 46 mg/kg. Besides, the Activity in the data set with Mus musculus [17] was found to be 100%.
For `CC[C@@H](N)C(=O)NCc1ccccc1`, the ED50 in the data set on Mus musculus [9] was found to be 22 mg/kg; in the data set with Mus musculus [5] it was 18 mg/kg; in the data set on Mus musculus [10], 16 mg/kg; in the data set on Mus musculus [18], 50 mg/kg; in the data set with Rattus norvegicus [6], 11 mg/kg. Besides, in the data set with Mus musculus [11], the minimal effective dose turned out to be 62 mg/kg. For the same compound, the TD50 at 0.5 h is 80 mg/kg in data set [1] and more than 500 mg/kg in data set [7]. Further, the results for the “Ratio TD50/ED50” value in the data set listed under Mus musculus [13] and in the data set listed under Rattus norvegicus [8] were 4.4 and more than 45, respectively. In addition, the outcome in the data set on Mus musculus [4] was inactive.
